Screens from PubChem BioAssay.
RanGTP-Imp inh: disruptors of Ran-importin-beta complex formation – biochemical, FRET, CFP-Ran, YFP-importin-beta, homogeneous, primary screen. cell-free CFP-Ran/YFP-importin-beta FRET ratio. inhibition, % (no concentration beside the values). actives 1.1% (n = 300,000). AID 2216;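 active = more than half of the replicate wells show a fall in the fluorescence ratio signal beyond about 16%, limit read from the data, passing the limit was not always enough; inconclusive = exactly half of the replicate wells pass the set limit; inactive = fewer than half of replicates pass the limit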;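 note: 0% = DMSO wells and 100% = Ran loaded with GDP instead of GTP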
zVAD death inh: L929 zVAD cell death inhibition. AID 1377. L929 zVAD necroptosis rescue, ATP luminescence, 24 h; with zVAD 60 µM. actives 0.38% (n = 220,000). viability rescue, % at 10 µM;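 active = activation, scaled between plate controls, above about 75%, limit read from the data; inactive = activation under that limit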;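 note: 0% = zVAD with DMSO and 100% = DMSO alone without zVAD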
TNF necrop inh: blocks TNF-alpha induced death of Jurkat FADD-/- cells. actives 0.068% (n = 220,000). activation (protection from cell death), % at 10 µM. Jurkat FADD-/- TNF necroptosis rescue, ATP luminescence, 24 h; 0 = TNF only, 100 = no-TNF cells;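 active = activation, meaning protection from cell death, of at least 50% relative to plate controls; inactive = activation below 50%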;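 note: necroptosis triggered by 40 ng/mL TNF-alpha added together with compound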
Runt-CBFb FRET: Runt domain-CBFb interaction inhibition; actives 0.46% (n = 220,000); Q01196+Q13951; Cerulean-Runt/Venus-CBFb FRET ratio 530/480, 1 h; AID 1496; inhibition, % at 20 µM;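 active = inhibition over about 50% at 20 µM in the single-dose screen, limit read from the data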;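 note: 0% = DMSO wells and 100% = excess unlabeled CBFb competitor control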
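Measured by: fluorescence energy transfer, 422 nm excitation, 530/480 nm emission; test system: Cerulean-tagged RUNX1 Runt domain (FRET donor) fusion protein; buffer or medium: Tris pH 7.5 buffer with BSA; compound: one dose, 20 µM compound, 1% DMSO; times: two 1 h room-temperature incubations shielded from light; benchmarks: unlabeled CBFb 5 µM, positive control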
Hck Nef HTS: inhibitors of human Hck kinase activated by Nef. P08631. Recombinant Hck-YEEI plus Nef, Z-Lyte FRET kinase assay. inhibition, % at 20 µM. actives 0.68% (n = 220,000). AID 463187;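 active = Hck-Nef kinase inhibition above about 50%, limit read from the data; inactive = inhibition below that limit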;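 note: 0% = DMSO with Hck plus Nef and 100% = Hck alone without Nef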
Target sequence (P08631 whole entry, looked up): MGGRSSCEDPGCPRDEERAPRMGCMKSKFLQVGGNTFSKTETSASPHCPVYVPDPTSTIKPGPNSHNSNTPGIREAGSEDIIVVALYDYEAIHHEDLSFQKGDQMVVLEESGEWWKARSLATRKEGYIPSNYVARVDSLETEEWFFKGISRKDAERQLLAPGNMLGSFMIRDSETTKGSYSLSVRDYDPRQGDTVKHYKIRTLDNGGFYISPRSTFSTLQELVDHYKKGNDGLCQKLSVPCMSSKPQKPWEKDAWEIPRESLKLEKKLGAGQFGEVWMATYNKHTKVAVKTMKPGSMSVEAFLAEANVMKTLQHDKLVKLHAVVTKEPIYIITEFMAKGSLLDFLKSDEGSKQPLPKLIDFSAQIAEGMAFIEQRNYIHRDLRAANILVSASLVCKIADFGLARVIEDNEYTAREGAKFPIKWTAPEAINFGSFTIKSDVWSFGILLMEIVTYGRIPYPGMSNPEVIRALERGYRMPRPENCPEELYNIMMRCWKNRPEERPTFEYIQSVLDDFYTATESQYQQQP
Runt-SMMHC FRET: inhibitors of human RUNX1 Runt domain binding to CBFb-SMMHC; Cerulean-Runt/Venus-CBFb-SMMHC FRET ratio 530/480, 1 h; inhibition, % at 20 µM; actives 0.74% (n = 220,000); AID 1434;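 active = mean inhibition across duplicate retests at 20 µM reaching about 50%, limit read from the data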;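 note: 0% = DMSO wells and 100% = wells with excess untagged CBFb-SMMHC; inhibitors lower the FRET ratio by blocking Runt binding to CBFb-SMMHC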
Numbers without * were called inactive. The list is not random: actives were taken first. Their share in the collection is about 2.1%.

What do the screens show for `Cc1ccc(S(=O)(=O)N2CCOCC2)cc1NC(=O)COC(=O)c1cc(=O)[nH]c2ccccc12`?
RanGTP-Imp inh: 26.3*; zVAD death inh: 0.7; TNF necrop inh: -1.9; Runt-CBFb FRET: 1.5; Hck Nef HTS: 22.5; Runt-SMMHC FRET: 2.7

How did CCOc1cc(/C=C(\C#N)C(=O)Nc2cccc(C(=O)O)c2)ccc1OCc1ccccc1Cl do in these assays?
RanGTP-Imp inh: 78.1*

Results for Cc1nc2ccccc2c(=O)n1/N=C/c1ccc(F)cc1 ?
RanGTP-Imp inh: 0.7

How did O=C(CCC1CCCN(C(=O)C2(c3ccccc3)CC2)C1)N1CCN(c2ccccn2)CC1 (stereo unspecified) do in these assays?
RanGTP-Imp inh: -0.5; zVAD death inh: -1.4; TNF necrop inh: 0.1; Hck Nef HTS: 19.9

What do the screens show for `Cc1ccc(C)n1-c1cc(S(=O)(=O)N2CCOCC2)ccc1N1CCCC1`?
RanGTP-Imp inh: 32.8*; zVAD death inh: -0.5; TNF necrop inh: -6.3; Runt-CBFb FRET: -2.5; Hck Nef HTS: 1.0; Runt-SMMHC FRET: -2.5

Results for O=c1cc(N2CCCCCC2)[nH]c(=O)n1-c1ccccc1Cl ?
zVAD death inh: 1.6; TNF necrop inh: 0.1; Runt-CBFb FRET: -1.2; Hck Nef HTS: 16.2; Runt-SMMHC FRET: 1.1

How did Cc1nn(-c2ccccc2)c(N)c1C1(O)C(=O)N(C(C)C)c2ccccc21 (stereo unspecified) do in these assays?
RanGTP-Imp inh: -6.9; zVAD death inh: 1.7; TNF necrop inh: 2.4; Runt-CBFb FRET: -0.9; Hck Nef HTS: 4.5; Runt-SMMHC FRET: 1.6

How did O=C(NC12CC3CC(CC(C3)C1)C2)c1cc([N+](=O)[O-])ccc1N1CCOCC1 do in these assays?
RanGTP-Imp inh: 2.9; zVAD death inh: 0.4; TNF necrop inh: 1.0; Runt-CBFb FRET: -0.5; Hck Nef HTS: 3.3; Runt-SMMHC FRET: 0.8

Results for CC(C)N1C(=O)S/C(=C\c2ccc(-c3ccc(Cl)c(C(=O)O)c3)o2)C1=O ?
RanGTP-Imp inh: 26.3*

How did COC(C(=O)Nc1ccccc1F)c1ccccc1 (stereo unspecified) do in these assays?
RanGTP-Imp inh: 0.0; zVAD death inh: 10.0; TNF necrop inh: 83.9*; Runt-CBFb FRET: -0.6; Hck Nef HTS: -1.7; Runt-SMMHC FRET: -0.7

What do the screens show for `CNC(=O)/C(C#N)=C/c1c(N2CCN(c3ccc(OC)cc3)CC2)nc2c(C)cccn2c1=O`?
RanGTP-Imp inh: 7.8

How did CCc1c(C)c(C#N)c2nc3ccccc3n2c1NC do in these assays?
RanGTP-Imp inh: 0.0

Results for CN1c2ccsc2C(O)=C(C(=O)Nc2ccccc2)S1(=O)=O ?
RanGTP-Imp inh: -3.8; zVAD death inh: 0.5; TNF necrop inh: -3.8; Runt-CBFb FRET: 5.1; Hck Nef HTS: 2.6; Runt-SMMHC FRET: 24.3

What do the screens show for `Cn1ccc(C(=O)Nc2ccc(Br)cc2Br)n1`?
RanGTP-Imp inh: 1.0; zVAD death inh: 1.5; TNF necrop inh: -0.8; Runt-CBFb FRET: -1.4; Hck Nef HTS: 3.5; Runt-SMMHC FRET: 0.2

Results for Cc1cc(C(N)=O)c2cc(Br)ccc2n1 ?
RanGTP-Imp inh: 27.2*; zVAD death inh: 0.3; TNF necrop inh: -1.8; Runt-CBFb FRET: 0.3; Hck Nef HTS: 0.3; Runt-SMMHC FRET: 2.3

Results for COc1ccc(C2NC(c3ccc(OC)cc3OC)C(C)C(=O)C2C)c(OC)c1 (stereo unspecified) ?
RanGTP-Imp inh: 116.3*; zVAD death inh: 2.4; TNF necrop inh: 0.4; Runt-CBFb FRET: -2.2; Hck Nef HTS: -4.4; Runt-SMMHC FRET: -0.3

What do the screens show for `Cc1ccccc1-n1c2nc(=O)n(C)c(=O)c-2cc2ccccc21`?
RanGTP-Imp inh: 136.5*; zVAD death inh: 0.5; TNF necrop inh: 4.1; Runt-CBFb FRET: 11.9; Hck Nef HTS: 49.2; Runt-SMMHC FRET: 81.0*

How did N#C/C(=C\c1ccccc1)C(=O)Nc1ccccn1 do in these assays?
RanGTP-Imp inh: 49.3*

What do the screens show for `Nc1ccccc1-c1nc2ccccc2s1`?
RanGTP-Imp inh: 4.9; zVAD death inh: 3.2; TNF necrop inh: 1.0; Runt-CBFb FRET: 21.6; Hck Nef HTS: 37.5; Runt-SMMHC FRET: 55.1*

Results for Cc1cccc2sc(NC(=O)CN3C(=O)NC4(CCCC4)C3=O)nc12 ?
RanGTP-Imp inh: 2.7

How did CCOC(=O)c1ccc[n+](CC(=O)c2ccccc2)c1 do in these assays?
RanGTP-Imp inh: 25.2*; zVAD death inh: -0.3; TNF necrop inh: 0.9; Runt-CBFb FRET: -3.3; Hck Nef HTS: -1.3; Runt-SMMHC FRET: -8.7

How did CCOC(=O)C1CCCN(C(=O)Cn2sc3nc(C)cc(C)c3c2=O)C1 (stereo unspecified) do in these assays?
RanGTP-Imp inh: -0.4; zVAD death inh: 0.0; TNF necrop inh: -3.0; Runt-CBFb FRET: -15.0; Hck Nef HTS: -2.0; Runt-SMMHC FRET: 59.4*

Results for CN1CCN(C(=O)c2cc3c(=O)n4ccccc4nc3s2)CC1 ?
RanGTP-Imp inh: 19.7*

What do the screens show for `Cc1cc(C)cc(NC(=O)/C(C#N)=C/c2cn(CC(=O)NCc3ccco3)c3ccccc23)c1`?
RanGTP-Imp inh: 82.4*; zVAD death inh: 1.9; TNF necrop inh: 2.2; Runt-CBFb FRET: -43.3; Hck Nef HTS: 17.2; Runt-SMMHC FRET: -58.0

How did Nc1ccc(O)c(-c2nc3ccccc3s2)c1 do in these assays?
RanGTP-Imp inh: 24.8*; zVAD death inh: 18.4; TNF necrop inh: -3.1; Runt-CBFb FRET: 7.6; Hck Nef HTS: 6.0; Runt-SMMHC FRET: 28.1

What do the screens show for `N#Cc1cccnc1Oc1ccccc1`?
RanGTP-Imp inh: -2.7; zVAD death inh: 1.0; TNF necrop inh: 3.6; Runt-CBFb FRET: 0.7; Hck Nef HTS: 2.3; Runt-SMMHC FRET: -1.3

How did COc1ccc(C(=O)N=c2c(C#N)cc3c(=O)n4cccc(C)c4nc3n2Cc2ccco2)cc1 do in these assays?
RanGTP-Imp inh: 78.2*; zVAD death inh: -0.2; TNF necrop inh: -6.1; Runt-CBFb FRET: 69.9*; Hck Nef HTS: 8.1

How did Oc1c(CN2CCc3ccccc3C2)cc(Cl)c2cccnc12 do in these assays?
RanGTP-Imp inh: 23.0*; zVAD death inh: 58.3; TNF necrop inh: -10.0; Runt-CBFb FRET: 3.1; Hck Nef HTS: 2.3; Runt-SMMHC FRET: -14.6

What do the screens show for `CC(=O)c1cc2c(cc1NC(=O)Nc1cccc(Cl)c1)OCCO2`?
RanGTP-Imp inh: inconclusive; zVAD death inh: -0.6; TNF necrop inh: -4.2; Runt-CBFb FRET: 19.2; Hck Nef HTS: 9.6; Runt-SMMHC FRET: 62.0*

Results for COc1ccc(CCn2c(C3CCCCC3)nc3c(c(=O)c4ccccc4n3C)c2=O)cc1 ?
RanGTP-Imp inh: 1.8; zVAD death inh: 0.9; TNF necrop inh: -14.1; Runt-CBFb FRET: -0.8; Hck Nef HTS: 25.3; Runt-SMMHC FRET: 1.7
